Published values collected from several papers.
Compare with care: the assays were run in different laboratories.
Observed: enzyme activity
Mode: inhibitor
CDK2 with cyclin E: Cyclin-dependent kinase 2, with cyclin E (CDK2, Homo sapiens, UniProt P24941)
CDK2 with cyclin A: Cyclin-dependent kinase 2, with cyclin A (CDK2, Homo sapiens, UniProt P24941)

COc1cc(Cl)c(C(=O)N[C@@H](CN[C@H]2CC[C@@H](N)CC2)Cc2ccc(C#N)cc2)cc1-c1ccc(CN[C@H](C)c2ccc(C)cc2)o1
remaining activity (CDK2 with cyclin E; 1 µM): 90%

Cc1ccc(C(=O)Nc2ccc(CN3CCN(C)CC3)c(C(F)(F)F)c2)cc1C#Cc1cnc2cccnn12
remaining activity (Cyclin-dependent kinase 2 (CDK2, Homo sapiens, UniProt P24941); 23.5 nM): 96%

Cc1ccc(Nc2nccc(N(C)c3ccc4c(C)n(C)nc4c3)n2)cc1S(N)(=O)=O
remaining activity (CDK2 with cyclin A; 0.5 µM): 96.1%

CC(C)(C)c1nc(-c2cccc(NS(=O)(=O)c3c(F)cccc3F)c2F)c(-c2ccnc(N)n2)s1
remaining activity (Cyclin-dependent kinase 2, with cyclin E1 (CDK2, Homo sapiens, UniProt P24941); radiometric; 1 µM): 90%

CC(C)(O)[C@H]1CC[C@H](Nc2ccc3ncc(-c4cccc(C(F)(F)F)c4)n3n2)CC1
remaining activity (CDK2 with cyclin E; 1 µM): 91.1%

O=C(Nc1cnn(-c2csc(C(=O)NC3COC3)c2)c1)Nc1c(F)cccc1Cl
remaining activity (Cyclin-dependent kinase 2, with cyclin A1 (CDK2, Homo sapiens, UniProt P24941); 5 µM): 94.2%

Nc1nc(Nc2ccccc2)sc1C(=O)c1c(F)cccc1F
remaining activity (CDK2 with cyclin A; 10 µM): 2%

O=C(Nc1cnn(-c2csc(C(=O)NC3COC3)c2)c1)Nc1ccccc1Cl
remaining activity (Cyclin-dependent kinase 2, with cyclin O (CDK2, Homo sapiens, UniProt P24941); 5 µM): 93.2%

Oc1cccc(-c2nc(N3CCOCC3)c3oc4ncccc4c3n2)c1
remaining activity (CDK2 with cyclin A; 10 µM): 94%

COc1cc(Nc2cnc(C#N)c(O[C@H](C)CN(C)C)n2)ncc1-c1cnn(C)c1
remaining activity (CDK2 with cyclin A; radiometric; 10 µM): 91%

Cc1sc(C(=O)NC2COC2)cc1-n1cc(NC(=O)Nc2c(F)cccc2Cl)cn1
remaining activity (Cyclin-dependent kinase 2, with cyclin E2 (CDK2, Homo sapiens, UniProt P24941); 10 µM): 90.8%

CC(C)(C)c1nc2c(s1)c1nc(N)ncc1c1ccc(NS(=O)(=O)c3c(F)cccc3F)c(F)c12
remaining activity (Cyclin-dependent kinase 2, with cyclin A2 (CDK2, Homo sapiens, UniProt P24941); radiometric; 1 µM): 70%

Cc1cnc(NC2CCOCC2)nc1-n1cnc(C(=O)NC(CN)c2cc(F)cc(Cl)c2)c1 (stereo not shown)
remaining activity (CDK2 with cyclin E; radiometric; 1 µM): 3%
